Test results as given in the M2OR odorant receptor database.
Substitutions are numbered along the chain they refer to.

Tests used:
Conditions in all cases: stereoisomer not certain
[1] = system: T1, O10A2 H43R H207R K258T
T1 sequence (whole entry): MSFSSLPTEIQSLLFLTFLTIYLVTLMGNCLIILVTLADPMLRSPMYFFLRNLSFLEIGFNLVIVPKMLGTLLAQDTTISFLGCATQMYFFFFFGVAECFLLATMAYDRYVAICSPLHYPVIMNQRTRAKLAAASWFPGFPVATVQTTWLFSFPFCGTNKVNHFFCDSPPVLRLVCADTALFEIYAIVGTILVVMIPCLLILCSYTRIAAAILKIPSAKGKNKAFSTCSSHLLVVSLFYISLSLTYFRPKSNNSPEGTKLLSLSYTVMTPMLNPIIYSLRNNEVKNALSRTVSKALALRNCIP
Procedure, shortened: (§1)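 Each receptor–molecule pair is labelled responsive or non-responsive (inactive) according to whether the original authors judged the measured signal statistically different from baseline. The data were taken from the main text and supplementary material of published papers and checked for typos and inconsistencies. Assay methods differed by source, with transient luciferase assays in mammalian cell lines being common.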

[2] = system: T2, O10A3 C8G
T2 sequence (whole entry): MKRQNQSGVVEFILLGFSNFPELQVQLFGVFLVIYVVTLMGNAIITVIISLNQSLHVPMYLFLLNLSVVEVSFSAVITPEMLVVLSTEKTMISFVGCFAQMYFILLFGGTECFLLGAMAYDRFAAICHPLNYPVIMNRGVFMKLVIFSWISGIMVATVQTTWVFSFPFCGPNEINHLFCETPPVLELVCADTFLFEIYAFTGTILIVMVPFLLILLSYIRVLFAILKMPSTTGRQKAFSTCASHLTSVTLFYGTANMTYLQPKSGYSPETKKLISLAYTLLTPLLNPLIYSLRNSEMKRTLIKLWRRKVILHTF
Procedure, shortened: as §1

[3] = system: T3, O10A6
T3 sequence (whole entry): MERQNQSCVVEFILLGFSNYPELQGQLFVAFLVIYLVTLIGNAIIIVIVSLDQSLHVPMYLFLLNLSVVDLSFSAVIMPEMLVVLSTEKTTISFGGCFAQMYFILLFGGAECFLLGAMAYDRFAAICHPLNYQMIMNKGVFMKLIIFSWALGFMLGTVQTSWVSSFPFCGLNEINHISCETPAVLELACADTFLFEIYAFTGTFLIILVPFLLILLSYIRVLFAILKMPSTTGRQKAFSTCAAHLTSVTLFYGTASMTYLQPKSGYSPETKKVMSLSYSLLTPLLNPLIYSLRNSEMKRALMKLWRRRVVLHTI
Procedure, shortened: as §1

[4] = system: T4, O10AD G65C
T4 sequence (whole entry): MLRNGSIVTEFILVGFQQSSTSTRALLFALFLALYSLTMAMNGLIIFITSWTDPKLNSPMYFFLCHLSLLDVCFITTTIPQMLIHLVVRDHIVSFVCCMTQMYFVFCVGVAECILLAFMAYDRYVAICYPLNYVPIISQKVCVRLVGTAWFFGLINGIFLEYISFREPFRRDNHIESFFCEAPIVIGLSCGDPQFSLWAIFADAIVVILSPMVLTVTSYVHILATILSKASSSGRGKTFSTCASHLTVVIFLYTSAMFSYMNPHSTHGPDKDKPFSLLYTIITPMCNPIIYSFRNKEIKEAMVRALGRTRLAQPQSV
Procedure, shortened: as §1

[5] = system: T5, O10D3 V134A R197K
T5 sequence (whole entry): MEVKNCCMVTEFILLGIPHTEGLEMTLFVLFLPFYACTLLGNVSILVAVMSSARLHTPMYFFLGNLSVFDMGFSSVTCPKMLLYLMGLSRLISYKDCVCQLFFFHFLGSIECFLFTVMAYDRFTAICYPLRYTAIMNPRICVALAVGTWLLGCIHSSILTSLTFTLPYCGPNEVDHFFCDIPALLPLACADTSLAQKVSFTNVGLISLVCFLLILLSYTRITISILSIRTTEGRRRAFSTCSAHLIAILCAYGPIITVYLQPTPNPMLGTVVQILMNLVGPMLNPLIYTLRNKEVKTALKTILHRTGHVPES
Procedure, shortened: as §1

[6] = system: T6, O10G4 L24P V195E
T6 sequence (whole entry): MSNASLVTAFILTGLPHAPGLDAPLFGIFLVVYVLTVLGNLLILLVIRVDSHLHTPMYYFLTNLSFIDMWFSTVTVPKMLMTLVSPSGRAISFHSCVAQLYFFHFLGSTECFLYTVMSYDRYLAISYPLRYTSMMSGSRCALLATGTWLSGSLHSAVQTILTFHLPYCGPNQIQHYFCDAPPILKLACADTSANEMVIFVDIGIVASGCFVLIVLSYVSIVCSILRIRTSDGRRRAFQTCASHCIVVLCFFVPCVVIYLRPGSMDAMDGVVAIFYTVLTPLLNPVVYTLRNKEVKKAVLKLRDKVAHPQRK
Procedure, shortened: as §1

[7] = system: T7, O10G7 A18V P19Q G20A
T7 sequence (whole entry): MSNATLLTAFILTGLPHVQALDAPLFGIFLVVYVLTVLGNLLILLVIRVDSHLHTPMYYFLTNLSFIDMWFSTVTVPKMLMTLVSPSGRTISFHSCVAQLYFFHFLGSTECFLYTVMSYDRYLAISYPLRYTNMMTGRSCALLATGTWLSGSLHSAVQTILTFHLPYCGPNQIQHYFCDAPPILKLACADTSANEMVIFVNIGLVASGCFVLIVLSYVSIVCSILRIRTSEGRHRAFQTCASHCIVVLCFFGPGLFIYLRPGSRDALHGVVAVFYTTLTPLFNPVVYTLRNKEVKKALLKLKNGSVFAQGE
Procedure, shortened: as §1

[8] = system: T8, O10G7 I28V
T8 sequence (whole entry): T7 sequence (whole entry) with V18A, Q19P, A20G, I28V
Procedure, shortened: as §1

[9] = system: T9, O10H2
T9 sequence (whole entry): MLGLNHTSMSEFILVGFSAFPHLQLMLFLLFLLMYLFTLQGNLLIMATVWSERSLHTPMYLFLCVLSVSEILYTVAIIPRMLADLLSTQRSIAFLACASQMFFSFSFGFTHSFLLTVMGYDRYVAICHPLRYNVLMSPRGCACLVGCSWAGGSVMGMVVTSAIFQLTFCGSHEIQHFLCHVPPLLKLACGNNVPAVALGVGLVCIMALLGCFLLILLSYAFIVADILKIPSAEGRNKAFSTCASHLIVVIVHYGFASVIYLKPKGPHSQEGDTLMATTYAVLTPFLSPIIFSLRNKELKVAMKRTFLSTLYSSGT
Procedure, shortened: as §1

[10] = system: T10, O10H3 R54H
T10 sequence (whole entry): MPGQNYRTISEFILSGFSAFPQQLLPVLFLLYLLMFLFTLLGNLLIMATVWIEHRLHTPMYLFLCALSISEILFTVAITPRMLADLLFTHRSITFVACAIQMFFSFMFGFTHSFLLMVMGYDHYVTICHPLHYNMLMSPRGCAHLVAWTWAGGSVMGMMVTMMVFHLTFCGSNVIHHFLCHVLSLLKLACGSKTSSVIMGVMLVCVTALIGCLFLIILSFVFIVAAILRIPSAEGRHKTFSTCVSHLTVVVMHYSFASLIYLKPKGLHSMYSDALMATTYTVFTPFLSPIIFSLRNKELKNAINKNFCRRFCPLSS
Procedure, shortened: as §1

[11] = system: T11, O10H4 I50V
T11 sequence (whole entry): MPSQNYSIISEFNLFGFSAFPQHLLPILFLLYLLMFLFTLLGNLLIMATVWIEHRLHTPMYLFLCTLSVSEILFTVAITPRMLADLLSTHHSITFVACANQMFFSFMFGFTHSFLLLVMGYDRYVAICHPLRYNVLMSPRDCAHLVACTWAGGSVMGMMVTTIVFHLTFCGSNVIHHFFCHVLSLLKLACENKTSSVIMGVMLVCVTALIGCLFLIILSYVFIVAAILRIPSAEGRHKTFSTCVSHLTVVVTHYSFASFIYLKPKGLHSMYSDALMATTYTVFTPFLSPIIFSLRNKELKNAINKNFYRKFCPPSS
Procedure, shortened: as §1

[12] = system: T12, O10H5 S268Y
T12 sequence (whole entry): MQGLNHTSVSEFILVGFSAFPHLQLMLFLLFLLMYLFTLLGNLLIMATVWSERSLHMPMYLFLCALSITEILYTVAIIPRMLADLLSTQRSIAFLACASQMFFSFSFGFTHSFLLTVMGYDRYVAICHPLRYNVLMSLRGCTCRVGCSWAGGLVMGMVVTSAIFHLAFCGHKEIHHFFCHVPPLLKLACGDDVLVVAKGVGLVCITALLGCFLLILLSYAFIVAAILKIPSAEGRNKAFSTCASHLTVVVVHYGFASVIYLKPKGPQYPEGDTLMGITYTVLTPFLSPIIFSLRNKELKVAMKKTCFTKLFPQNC
Procedure, shortened: as §1

[13] = system: T13, O10J1 M62I I103M
T13 sequence (whole entry): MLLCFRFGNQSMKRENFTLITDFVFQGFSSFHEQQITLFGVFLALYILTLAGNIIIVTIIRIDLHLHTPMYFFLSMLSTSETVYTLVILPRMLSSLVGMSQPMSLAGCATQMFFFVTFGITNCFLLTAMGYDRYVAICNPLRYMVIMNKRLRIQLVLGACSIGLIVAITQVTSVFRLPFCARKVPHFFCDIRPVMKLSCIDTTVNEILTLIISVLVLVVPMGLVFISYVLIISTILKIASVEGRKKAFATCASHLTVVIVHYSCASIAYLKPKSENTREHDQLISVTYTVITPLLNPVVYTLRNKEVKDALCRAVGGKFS
Procedure, shortened: as §1

[14] = system: T14, O10J1 M62I
T14 sequence (whole entry): T13 sequence (whole entry) with M103I
Procedure, shortened: as §1

[15] = system: T15, O10J3 Q235R E319G
T15 sequence (whole entry): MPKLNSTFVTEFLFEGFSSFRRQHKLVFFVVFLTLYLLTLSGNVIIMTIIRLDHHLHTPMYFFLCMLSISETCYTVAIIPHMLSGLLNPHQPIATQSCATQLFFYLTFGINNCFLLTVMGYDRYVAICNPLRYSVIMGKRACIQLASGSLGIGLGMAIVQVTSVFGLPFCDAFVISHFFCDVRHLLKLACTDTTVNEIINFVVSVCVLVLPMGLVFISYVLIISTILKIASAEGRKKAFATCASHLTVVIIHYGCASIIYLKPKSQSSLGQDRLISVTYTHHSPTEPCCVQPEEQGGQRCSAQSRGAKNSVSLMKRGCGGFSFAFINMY
Procedure, shortened: as §1

[16] = system: T16, O10P1 R195K
T16 sequence (whole entry): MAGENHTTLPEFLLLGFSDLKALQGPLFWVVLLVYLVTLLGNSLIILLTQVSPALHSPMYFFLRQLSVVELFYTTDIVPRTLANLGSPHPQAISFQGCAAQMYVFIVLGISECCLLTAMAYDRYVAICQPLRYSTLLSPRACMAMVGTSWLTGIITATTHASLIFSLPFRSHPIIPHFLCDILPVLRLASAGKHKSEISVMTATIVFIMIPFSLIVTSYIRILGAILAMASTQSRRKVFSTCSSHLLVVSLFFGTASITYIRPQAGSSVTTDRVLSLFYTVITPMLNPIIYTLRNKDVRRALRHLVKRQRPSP
Procedure, shortened: as §1

[17] = system: T17, O10Q1 E12D
T17 sequence (whole entry): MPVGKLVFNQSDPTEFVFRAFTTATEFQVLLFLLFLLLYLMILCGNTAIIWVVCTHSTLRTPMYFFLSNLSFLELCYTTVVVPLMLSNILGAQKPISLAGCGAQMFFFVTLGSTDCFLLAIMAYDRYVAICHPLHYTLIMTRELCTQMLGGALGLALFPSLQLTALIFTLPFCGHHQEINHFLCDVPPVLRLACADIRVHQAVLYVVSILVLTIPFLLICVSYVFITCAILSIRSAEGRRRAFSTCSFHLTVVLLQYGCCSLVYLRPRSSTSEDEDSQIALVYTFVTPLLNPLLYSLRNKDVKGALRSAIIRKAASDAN
Procedure, shortened: as §1

[18] = system: T18, O10Q1 Q10R E12D
T18 sequence (whole entry): T17 sequence (whole entry) with Q10R
Procedure, shortened: as §1

[19] = system: O10A6; remark: listed apart in the source
Procedure, shortened: as §1
Target sequence in this assay (as listed by the source): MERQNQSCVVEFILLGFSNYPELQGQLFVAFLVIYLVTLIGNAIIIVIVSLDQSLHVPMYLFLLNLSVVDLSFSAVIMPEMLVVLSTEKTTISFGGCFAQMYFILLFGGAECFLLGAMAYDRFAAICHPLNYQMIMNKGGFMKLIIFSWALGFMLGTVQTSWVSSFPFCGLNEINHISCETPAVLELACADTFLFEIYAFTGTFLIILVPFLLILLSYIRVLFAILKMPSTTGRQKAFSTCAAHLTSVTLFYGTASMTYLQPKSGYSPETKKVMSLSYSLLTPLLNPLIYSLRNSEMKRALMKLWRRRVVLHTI

[20] = system: O10A6; remark: listed apart in the source
Procedure, shortened: as §1
Target sequence in this assay (as listed by the source): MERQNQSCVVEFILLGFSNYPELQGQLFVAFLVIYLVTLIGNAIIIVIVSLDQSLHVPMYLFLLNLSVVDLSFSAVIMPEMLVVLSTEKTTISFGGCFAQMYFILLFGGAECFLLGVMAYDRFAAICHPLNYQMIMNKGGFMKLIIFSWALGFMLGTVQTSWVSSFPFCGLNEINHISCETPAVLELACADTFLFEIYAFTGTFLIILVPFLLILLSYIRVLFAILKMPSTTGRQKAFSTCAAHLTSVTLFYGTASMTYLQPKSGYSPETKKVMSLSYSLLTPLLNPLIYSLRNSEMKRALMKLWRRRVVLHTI

Measured: odorant receptor agonist call;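 further: active if original authors judged signal statistically different from baseline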

CCCC(S)CCOC(C)=O (centres undefined)
not listed: [19] | [20]
inactive: all other assays above

CCC(=O)OCCCc1ccccc1
inactive: [20]
active: [19] | [3]

CC1=C(O)C(=O)OC1C (centres undefined)
not listed: [19] | [20]
inactive: all other assays above
